# Reference: ChEMBL document CHEMBL1152218, “New acridone-4-carboxylic acid derivatives as potential inhibitors of hepatitis C virus infection” (Bioorg Med Chem, 2008)
# Active and inactive are the calls of the source. No cut-off for these calls is given here.
# Legend:
# [1] = system: Hepacivirus hominis; experiment: Inhibition of HCV NS3 helicase activity in presence of increasing concentration of double stranded DNA substrate at 33 uM
# Outline: (§1)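 Fluorometric NS3 helicase assay at 37 °C. Inhibitor was held at a constant concentration while the dsDNA substrate concentration was increased. Activity is expressed as percent of the same reaction with DMSO in place of inhibitor.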
# [2] = Inhibition of HCV NS3 helicase activity by fluorimetric assay; parameters: species or system Hepacivirus hominis
# Outline: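 Direct fluorometric assay of NS3 helicase unwinding, run at 37 °C. IC50 is the inhibitor concentration that reduces helicase activity by 50%.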
# [3] = system: Escherichia phage T7; experiment: Inhibition of T7 RNA polymerase activity assessed as blockade of DNA transcription
# Outline: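 In vitro transcription with T7 RNA polymerase, using 0.5 µg EcoRI-cut pTZ19R carrying a 341 bp insert as template. The reaction contained 2 mM of each NTP, 1 U/µl RNase inhibitor and 12 U enzyme in 40 mM Tris-HCl pH 7.9, 6 mM MgCl2, 2 mM spermidine, 10 mM NaCl and 10 mM DTT. Incubation was 1 h at 37 °C. Products were run on 1.2% agarose with EtBr, and IC99 was obtained by band densitometry.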
# [4] = Selectivity index, ratio of CC50 for human HuH7 cells to IC50 for HCV subtype 1a; format: functional, Huh-7
# Outline: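 The ratio CC50/EC50 comes from the XTT cytotoxicity assay and the luciferase replicon assay, both run in replicon-bearing Huh-7 cells.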
# [5] = system: Hepatitis C virus; experiment: Antiviral activity against HCV subtype 1a in Huh7 cells assessed as reduction of viral RNA replication; format: functional, organism-based, Hepacivirus hominis; conditions: Huh-7
# Outline: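 Subgenomic HCV replicon (luciferase) in Huh-7 cells; compounds at 1 to 200 µM, with at least three experiments and three replicates per concentration. Luminescence is expressed as percent of control wells containing 1–2% DMSO. EC50 is the concentration that reduces luminescence by 50%.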
# [6] = Cytotoxicity against human HuH7 cells by XTT assay; format: cell-based, Huh-7
# Outline: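 Huh-7 cells carrying the HCV replicon were grown with serial dilutions (1 to 200 µM) for 3 days at 37 °C. XTT-PMS staining followed for 3–4 h at 37 °C. Absorbance was read at 450 nm against a 690 nm reference, with cell-free blank wells subtracted. Growth is expressed as percent of 1–2% DMSO controls, and CC50 is the concentration giving 50% growth inhibition.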
# [7] = Binding affinity to dsRNA assessed as inhibition of ethidium bromide RNA intercalation at 20 uM by RNA migration retardation assay
# [8] = system: Nucleic Acid; experiment: Binding affinity to HCV con1 dsDNA assessed as inhibition of ethidium bromide DNA intercalation by DNA migration retardation assay; format: nucleic-acid assay; conditions: Hepacivirus hominis
# [9] = system: Hepacivirus hominis; experiment: Inhibition of HCV NS3 helicase activity in presence of increasing ATP concentration
# Outline: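 Fluorometric NS3 helicase assay, run at 37 °C, with IC50 determined at each of three ATP concentrations. Activity is expressed as percent of the same reaction with DMSO in place of inhibitor.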
# [10] = system: Hepacivirus hominis; experiment: Inhibition of HCV NS3 helicase activity in presence of increasing concentration of double stranded DNA substrate at 5 uM; outline: as §1
# [11] = Binding affinity to dsRNA assessed as inhibition of ethidium bromide RNA intercalation by RNA migration retardation assay
# [12] = system: Nucleic Acid; experiment: Binding affinity to HCV con1 dsDNA assessed as inhibition of ethidium bromide DNA intercalation at 500 uM by DNA migration retardation assay; format: nucleic-acid assay; conditions: Hepacivirus hominis
# [13] = system: Hepacivirus hominis; experiment: Inhibition of HCV NS3 helicase activity in presence of increasing concentration of double stranded DNA substrate at 10 uM; outline: as §1
Compound,Activity [1],IC50 [2] [µM],IC99 [3] [µM],Ratio CC50/EC50 [4],EC50 [5] [µM],CC50 [6] [µM],Activity [7],Activity [8],Activity [9],Activity [10],Activity [11],Activity [12],Activity [13]
Cc1cccnc1NC(=O)c1cccc2c(=O)c3ccccc3[nH]c12,inactive,20.2,80,3.5,11.1,39.2,Active,Active,–,–,–,–,–
O=C(c1cccc2c(=O)c3ccccc3[nH]c12)N1CCOCC1,–,> 100,> 100,–,–,–,–,–,–,–,–,–,–
Cc1ccnc(NC(=O)c2cccc3c(=O)c4ccccc4[nH]c23)c1,–,6.2,40,1.1,6.5,7,–,–,inactive,inactive,–,–,–
Cc1ccccc1NC(=O)c1cccc2c(=O)c3ccccc3[nH]c12,–,> 100,80,5.2,19,99.3,–,–,–,–,–,–,–
[N-]=[N+]=N[C@]1(CO)O[C@@H](n2ccc(N)nc2=O)[C@H](O)[C@@H]1O [4'-AZIDOCYTIDINE],–,–,–,–,1.4,–,–,–,–,–,–,–,–
O=C(Nc1ccccc1)c1cccc2c(=O)c3ccccc3[nH]c12,–,> 100,40,7.1,12.9,90.9,–,–,–,–,–,–,–
Cc1cccc(NC(=O)c2cccc3c(=O)c4ccccc4[nH]c23)c1,–,> 100,40,1,5.6,5.5,inactive,–,–,–,inactive,–,–
O=C(Nc1ccccn1)c1cccc2c(=O)c3ccccc3[nH]c12,–,3.8,40,40.5,10.2,412,Active,Active,–,inactive,–,–,–
O=C(NCCCN1CCOCC1)c1cccc2c(=O)c3ccccc3[nH]c12,–,> 100,> 100,–,–,–,–,–,–,–,–,–,–
Cc1ccc(NC(=O)c2cccc3c(=O)c4ccccc4[nH]c23)cc1,–,> 100,10,–,> 100,> 100,inactive,–,–,–,inactive,inactive,–
O=C(NCc1ccccn1)c1cccc2c(=O)c3ccccc3[nH]c12,–,> 100,> 100,2.4,4.3,10.2,inactive,–,–,–,–,–,–
CN(C)CCNC(=O)c1cccc2c(=O)c3ccccc3[nH]c12,–,> 100,80,–,–,–,–,–,–,–,–,–,–
O=C(c1cccc2c(=O)c3ccccc3[nH]c12)N1CCCCC1,–,> 100,> 100,–,–,–,–,–,–,–,–,–,–
O=C(Nc1ccncc1)c1cccc2c(=O)c3ccccc3[nH]c12,–,8.9,20,19.4,9,175,Active,Active,–,–,–,–,inactive
